Source: ChEMBL document CHEMBL1155539, “Discovery of 4-[1-[([1-[4-(trifluoromethyl)benzyl]-1H-indol-7-yl]carbonyl)amino]cyclopropyl]benzoic acid (MF-766), a highly potent and selective EP4 antagonist for treating inflammatory pain” (Bioorg Med Chem Lett, 2010)

Legend:
[1] = system: Hepatocyte; experiment: Metabolic stability in rat hepatocytes; format: ADME, cell-based
[2] = Drug level in complete Freund's adjuvant challenged rat administered daily once 9 days after adjuvant challenge measured on day 18 after 24 hrs post dose; format: ADME, organism-based; details: in vivo, read-out: Drug uptake
Summary of the method: (§1)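 In a separate rat AIA experiment with daily dosing, plasma drug levels were measured 2 h and 24 h after the final dose.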

[3] = Plasma clearance in Sprague-Dawley rat at 5 mg/kg, iv and 20 mg/kg, po; format: ADME, organism-based
Summary of the method: (§2)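 Sprague-Dawley rats dosed iv at 5 mg/kg and po at 20 mg/kg. The iv group was n = 2 males given the free acid in 60% PEG 200 at 1 mL/kg. PK parameters were derived from plasma levels.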

[4] = system: Rattus norvegicus; experiment: Antiinflammatory activity in rat assessed as inhibition of complete Freund's adjuvant-induced secondary paw swelling administered daily once 9 days after adjuvant challenge measured on day 18; format: functional
Summary of the method: (§3)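 Rat adjuvant-induced arthritis model with daily dosing in mg/kg/day. Dose groups were 0, 0.001, 0.01, 0.1 and 1 mg/kg, plus a non-AIA control group. Primary and secondary paw swelling were scored as % inhibition relative to vehicle-treated arthritic rats, and ED50 was estimated from the dose–response.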

[5] = Elimination half life in Beagle dog at 1 mg/kg, iv and 4 mg/kg, po; details: in vivo, read-out: beta t1/2 (converted)
[6] = system: Hepatocyte; experiment: Metabolic stability in human hepatocytes; format: ADME, cell-based
[7] = biological target: Prostaglandin E2 receptor EP2 subtype (Homo sapiens, UniProt P43116); experiment: Displacement of [3H]PGE2 from human prostanoid EP2 receptor expressed in HEK293-EBNA cells after 60 mins by scintillation counting; format: cell-based
[8] = system: Hepatocyte; experiment: Oxidative metabolism in human hepatocytes assessed as protein covalent binding after 2 hrs; format: ADME, cell-based
Summary of the method: (§4)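 [3H]-labelled compound incubated with fresh rat or human hepatocytes for 2 h. Covalent protein binding was expressed as pmol-equiv/mg protein, and samples were checked for tritium loss by HPLC with radiometric detection.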

[9] = biological target: T1, Prostaglandin E2 receptor EP3 subtype (Homo sapiens, UniProt P43115); experiment: Displacement of [3H]PGE2 from human prostanoid EP3 receptor expressed in HEK293-EBNA cells after 60 mins by scintillation counting; format: cell-based
T1 sequence (P43115 whole entry): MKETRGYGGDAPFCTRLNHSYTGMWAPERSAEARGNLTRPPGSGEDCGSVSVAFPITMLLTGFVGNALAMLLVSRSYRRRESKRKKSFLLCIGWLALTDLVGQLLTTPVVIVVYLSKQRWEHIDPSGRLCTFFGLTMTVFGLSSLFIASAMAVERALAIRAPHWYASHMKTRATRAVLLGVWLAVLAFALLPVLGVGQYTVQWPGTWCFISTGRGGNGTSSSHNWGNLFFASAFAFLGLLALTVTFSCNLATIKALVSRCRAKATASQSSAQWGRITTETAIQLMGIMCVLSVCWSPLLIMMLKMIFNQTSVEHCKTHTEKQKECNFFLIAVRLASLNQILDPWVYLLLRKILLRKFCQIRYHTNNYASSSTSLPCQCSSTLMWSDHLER

[10] = biological target: T2, Prostaglandin E2 receptor EP4 subtype (Homo sapiens, UniProt P35408); experiment: Displacement of [3H]PGE2 from human prostanoid EP4 receptor expressed in HEK293-EBNA cells after 60 mins by scintillation counting; format: cell-based
[11] = biological target: Prostaglandin F2-alpha receptor (Homo sapiens, UniProt P43088); experiment: Displacement of [3H]PGF2alpha from human prostanoid FP receptor expressed in HEK293-EBNA cells after 60 mins by scintillation counting; format: cell-based
[12] = Drug level in complete Freund's adjuvant challenged rat administered daily once 9 days after adjuvant challenge measured on day 18 after 2 hrs post dose; format: ADME, organism-based; details: in vivo, read-out: Drug uptake; summary of the method: as §1
[13] = Volume of distribution in Beagle dog at 1 mg/kg, iv and 4 mg/kg, po; details: in vivo
[14] = biological target: T3, Prostaglandin D2 receptor (Homo sapiens, UniProt Q13258); experiment: Displacement of [3H]PGD2 from human Prostanoid DP1 receptor expressed in HEK293-EBNA cells after 60 mins by scintillation counting; format: cell-based
T3 sequence (Q13258 whole entry): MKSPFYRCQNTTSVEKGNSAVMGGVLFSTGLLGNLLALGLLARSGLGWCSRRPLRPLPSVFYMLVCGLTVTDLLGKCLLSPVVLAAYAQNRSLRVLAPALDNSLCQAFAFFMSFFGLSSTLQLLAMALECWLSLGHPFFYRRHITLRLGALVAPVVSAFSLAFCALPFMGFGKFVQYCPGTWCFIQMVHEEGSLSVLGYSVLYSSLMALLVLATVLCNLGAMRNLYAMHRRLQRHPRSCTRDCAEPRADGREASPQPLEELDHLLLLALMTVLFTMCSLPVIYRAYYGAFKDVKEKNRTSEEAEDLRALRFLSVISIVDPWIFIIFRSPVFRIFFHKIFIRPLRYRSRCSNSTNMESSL

[15] = Volume of distribution in Sprague-Dawley rat at 5 mg/kg, iv and 20 mg/kg, po; format: ADME, organism-based; details: in vivo; summary of the method: as §2
[16] = biological target: T4, Thromboxane A2 receptor (Homo sapiens, UniProt P21731); experiment: Displacement of [3H]SQ-29548 from human prostanoid TP receptor expressed in HEK293-EBNA cells after 60 mins by scintillation counting; format: cell-based
T4 sequence (P21731 whole entry): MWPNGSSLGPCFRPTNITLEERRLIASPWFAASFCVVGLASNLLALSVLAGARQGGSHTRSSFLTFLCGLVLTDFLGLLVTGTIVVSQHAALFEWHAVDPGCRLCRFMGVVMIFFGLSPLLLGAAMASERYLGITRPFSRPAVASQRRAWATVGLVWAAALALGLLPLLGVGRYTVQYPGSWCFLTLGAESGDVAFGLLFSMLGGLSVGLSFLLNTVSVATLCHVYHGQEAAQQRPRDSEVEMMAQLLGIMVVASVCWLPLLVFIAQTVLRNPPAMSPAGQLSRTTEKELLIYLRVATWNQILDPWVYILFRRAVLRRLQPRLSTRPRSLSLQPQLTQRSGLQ

[17] = system: Rattus norvegicus; experiment: Antiinflammatory activity in rat assessed as inhibition of complete Freund's adjuvant-induced primary paw swelling administered daily once 9 days after adjuvant challenge measured on day 18; format: functional; summary of the method: as §3
[18] = system: Hepatocyte; experiment: Oxidative metabolism in rat hepatocytes assessed as protein covalent binding after 2 hrs; format: ADME, cell-based; summary of the method: as §4
[19] = biological target: T2, Prostaglandin E2 receptor EP4 subtype; experiment: Antagonist activity at human prostanoid EP4 receptor expressed in HEK293 cells assessed as inhibition of PGE2-induced cAMP accumulation by scintillation proximity assay in presence of 10% human serum; format: functional, cell-based
[20] = AUC (0 to 24 hrs) in Sprague-Dawley rat at 20 mg/kg, po; format: ADME, organism-based; parameters: time < 24 hr, dose 20 mg/kg, route oral; details: plasma; summary of the method: as §2
[21] = Elimination half life in Sprague-Dawley rat at 5 mg/kg, iv and 20 mg/kg, po; format: ADME, organism-based; details: in vivo, read-out: beta t1/2 (converted); summary of the method: as §2
[22] = system: Canis familiaris; experiment: AUC (0 to 24 hrs) in Beagle dog at 4 mg/kg, po; details: in vivo
[23] = system: Rattus norvegicus; experiment: Antiinflammatory activity in rat assessed as inhibition of complete Freund's adjuvant-induced secondary paw swelling at 0.001 to 1 mg/kg administered daily once 9 days after adjuvant challenge measured on day 18; format: functional; parameters: scale not given: the % may be the effect or the level left; details: dose mg/kg 0.001-1; summary of the method: as §3
[24] = biological target: T2, Prostaglandin E2 receptor EP4 subtype; experiment: Displacement of [3H]PGE2 from human prostanoid EP4 receptor expressed in HEK293-EBNA cells after 60 mins by scintillation counting in presence of 10% human serum; format: cell-based

T2 sequence (P35408 whole entry): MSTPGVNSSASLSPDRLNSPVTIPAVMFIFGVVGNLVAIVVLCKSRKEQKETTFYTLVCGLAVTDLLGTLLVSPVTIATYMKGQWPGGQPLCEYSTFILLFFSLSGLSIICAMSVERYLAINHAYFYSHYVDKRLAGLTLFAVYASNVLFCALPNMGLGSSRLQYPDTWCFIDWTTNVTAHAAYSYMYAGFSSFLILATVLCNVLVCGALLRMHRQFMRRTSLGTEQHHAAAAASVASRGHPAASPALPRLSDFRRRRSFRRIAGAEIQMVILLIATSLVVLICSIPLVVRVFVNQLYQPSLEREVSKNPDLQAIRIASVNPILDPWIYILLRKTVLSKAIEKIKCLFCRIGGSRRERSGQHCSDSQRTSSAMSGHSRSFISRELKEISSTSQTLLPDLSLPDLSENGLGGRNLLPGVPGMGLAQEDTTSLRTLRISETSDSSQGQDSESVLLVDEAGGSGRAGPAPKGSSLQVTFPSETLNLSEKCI
Prostaglandin E2 receptor EP2 subtype, sequence (P43116 whole entry): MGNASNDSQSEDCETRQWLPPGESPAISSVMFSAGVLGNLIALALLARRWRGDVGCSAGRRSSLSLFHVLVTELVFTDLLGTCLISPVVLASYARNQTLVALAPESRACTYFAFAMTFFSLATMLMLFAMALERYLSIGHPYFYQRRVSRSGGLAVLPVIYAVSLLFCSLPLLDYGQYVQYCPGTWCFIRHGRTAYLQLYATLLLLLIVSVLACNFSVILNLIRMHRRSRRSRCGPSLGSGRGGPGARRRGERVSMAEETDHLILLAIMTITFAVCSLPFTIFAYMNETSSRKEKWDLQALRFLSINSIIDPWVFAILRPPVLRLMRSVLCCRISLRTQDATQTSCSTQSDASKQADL
Prostaglandin F2-alpha receptor, sequence (P43088 whole entry): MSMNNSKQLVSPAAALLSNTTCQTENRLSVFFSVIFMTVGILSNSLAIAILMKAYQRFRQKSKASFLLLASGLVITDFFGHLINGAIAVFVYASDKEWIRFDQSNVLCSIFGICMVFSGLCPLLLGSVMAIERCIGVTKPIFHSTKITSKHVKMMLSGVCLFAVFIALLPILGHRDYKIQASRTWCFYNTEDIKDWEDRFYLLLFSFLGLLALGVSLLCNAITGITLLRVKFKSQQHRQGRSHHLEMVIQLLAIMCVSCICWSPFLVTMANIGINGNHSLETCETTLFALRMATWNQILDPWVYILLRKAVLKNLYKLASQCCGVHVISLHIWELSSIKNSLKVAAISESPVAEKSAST

Stability [1]: Stable | concentration at 24 h [2]: 3.1 nM | clearance [3]: 3.7 mL/min/kg | half-life [5]: 2.6 h | Stability [6]: Stable | Ki [7]: 8 µM | Activity [8]: 50 pmolequiv/mg | Ki [9]: 7.4 µM | Ki [10]: 0.00023 µM | Ki [11]: 6.4 µM | concentration at 2 h [12]: 28 nM | Vd [13]: 0.8 L/kg | Ki [14]: 1.65 µM | Vd [15]: 1 L/kg | Ki [16]: 6.7 µM | Activity [18]: 61 pmolequiv/mg | IC50 [19]: 0.0018 µM | AUC(0-t) at 24 h [20]: 150 µM·h | half-life [21]: 4.6 h | AUC [22]: 15 µM·h | Ki [24]: 0.00034 µM
Structure (SMILES): O=C(O)c1ccc(C2(NC(=O)c3cccc4ccn(Cc5ccc(C(F)(F)F)cc5)c34)CC2)cc1
ED100 [4]: 0.025 mg/kg/day | ED100 [17]: 0.025 mg/kg/day | Activity [23]: 100%
